Drawing on ChEMBL document CHEMBL4316611, “Design, synthesis and evaluation of novel (S)-tryptamine derivatives containing an allyl group and an aryl sulfonamide unit as anticancer agents” (Bioorg Med Chem Lett, 2019), this text covers Activity, IC50 and inhibition for 1 compound.

pIC50: −log10 of the molar value.

For test [1], the system named is HepG2. The experiment in a line: Induction of apoptosis in human HepG2 cells assessed as necrotic cells level at 30 uM incubated for 48 hrs by Annexin V-FITC/propidium iodide staining based flow cytometry (reference value: 0.53%). It is filed as functional.
Test [2] has as its system HepG2. The experiment in a line: Induction of apoptosis in human HepG2 cells assessed as viable cells level at 10 uM incubated for 48 hrs by Annexin V-FITC/propidium iodide staining based flow cytometry (reference value: 94.56%). The format is functional. In general terms: Flow cytometry measures light scatter and fluorescence of single cells or particles in a stream.
For test [3], the system named is HepG2. The experiment in a line: Cytotoxicity in human HepG2 cells assessed as reduction in cell viability incubated for 48 hrs by MTT assay. It is filed as functional, cell-based. Particulars: HepG2, 48 h. The procedure, abridged: (§1)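 MTT viability assay; cells exposed continuously to compounds for 48 h. IC50 values reported as mean ± SD. Cisplatin served as positive control.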
On the technique in general: Tetrazolium assays rely on reduction of a dye to a coloured formazan, in cell work by metabolically active cells.

Test [4] deals with HepG2. The experiment in a line: Induction of apoptosis in human HepG2 cells assessed as necrotic cells level at 20 uM incubated for 48 hrs by Annexin V-FITC/propidium iodide staining based flow cytometry (reference value: 0.53%). It is filed as functional.
The next test deals with HeLa. The test is described as follows: Cytotoxicity in human HeLa cells assessed as reduction in cell viability incubated for 48 hrs by MTT assay. It is filed as functional, cell-based. Put shortly: as §1
The subject of test [5] is HepG2. The experiment in a line: Induction of apoptosis in human HepG2 cells assessed as late apoptotic cells level at 10 uM incubated for 48 hrs by Annexin V-FITC/propidium iodide staining based flow cytometry (reference value: 2.02%). It is filed as functional.
Test [6] concerns HepG2. The test is described as follows: Induction of cell cycle arrest in human HepG2 cells assessed as accumulation at G1 phase at 35 uM incubated for 24 hrs by propidium iodide staining based flow cytometry (reference value: 39.79%). It is filed as functional.
A further test deals with CNE. The experiment in a line: Cytotoxicity in human CNE1 cells assessed as reduction in cell viability incubated for 48 hrs by MTT assay. It is filed as functional, cell-based. Put shortly: as §1
In test [7] the test system is HepG2. The experiment in a line: Induction of apoptosis in human HepG2 cells assessed as early apoptotic cells level at 20 uM incubated for 48 hrs by Annexin V-FITC/propidium iodide staining based flow cytometry (reference value: 2.89%). The format is functional.
For test [8], the system named is HepG2. The experiment in a line: Induction of apoptosis in human HepG2 cells assessed as viable cells level at 30 uM incubated for 48 hrs by Annexin V-FITC/propidium iodide staining based flow cytometry (reference value: 94.56%). It is filed as functional.
Test [9] deals with HepG2. The test is described as follows: Induction of apoptosis in human HepG2 cells assessed as late apoptotic cells level at 30 uM incubated for 48 hrs by Annexin V-FITC/propidium iodide staining based flow cytometry (reference value: 2.02%). The format is functional.
The test system of test [10] is HepG2. The test is described as follows: Induction of apoptosis in human HepG2 cells assessed as late apoptotic cells level at 20 uM incubated for 48 hrs by Annexin V-FITC/propidium iodide staining based flow cytometry (reference value: 2.02%). The format is functional.
In test [11] the test system is HepG2. The test is described as follows: Inhibition of colony formation in human HepG2 cells incubated for 14 days by Giemsa staining based assay. It is filed as functional, cell-based. The procedure, abridged: (§2)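 Colony formation assay: cells exposed at 0, 2.5, 5 and 7.5 μM for 2 weeks. Colonies imaged and quantified by image analysis. Inhibition rate expressed as mean ± SD against control.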

In test [12] the test system is HepG2. The experiment in a line: Induction of apoptosis in human HepG2 cells assessed as necrotic cells level at 10 uM incubated for 48 hrs by Annexin V-FITC/propidium iodide staining based flow cytometry (reference value: 0.53%). The format is functional.
Test [13] relates to HepG2. The experiment in a line: Induction of apoptosis in human HepG2 cells assessed as early apoptotic cells level at 10 uM incubated for 48 hrs by Annexin V-FITC/propidium iodide staining based flow cytometry (reference value: 2.89%). It is filed as functional.
Test [14] relates to HepG2. The test is described as follows: Induction of cell cycle arrest in human HepG2 cells assessed as accumulation at G1 phase at 25 uM incubated for 24 hrs by propidium iodide staining based flow cytometry (reference value: 39.79%). The format is functional.
Test [15] deals with HepG2. The test is described as follows: Induction of apoptosis in human HepG2 cells assessed as viable cells level at 20 uM incubated for 48 hrs by Annexin V-FITC/propidium iodide staining based flow cytometry (reference value: 94.56%). It is filed as functional.
For test [16], the system named is HepG2. The experiment in a line: Induction of cell cycle arrest in human HepG2 cells assessed as accumulation at G1 phase at 15 uM incubated for 24 hrs by propidium iodide staining based flow cytometry (reference value: 39.79%). The format is functional.
In another test the test system is A549. The test is described as follows: Cytotoxicity in human A549 cells assessed as reduction in cell viability incubated for 48 hrs by MTT assay. The format is functional, cell-based. Particulars: A549, 48 h. The procedure, abridged:
as §1

Test [17] deals with HepG2. The test is described as follows: Inhibition of colony formation in human HepG2 cells at 7.5 uM incubated for 14 days by Giemsa staining based assay. Particulars: HepG2, 336 h. The format is functional. The procedure, abridged: as §2
Test [18] relates to HepG2. The test is described as follows: Induction of cell cycle arrest in human HepG2 cells assessed as accumulation at G1 phase incubated for 24 hrs by propidium iodide staining based flow cytometry. The format is functional.
For test [19], the system named is HepG2. The experiment in a line: Induction of apoptosis in human HepG2 cells assessed as early apoptotic cells level at 30 uM incubated for 48 hrs by Annexin V-FITC/propidium iodide staining based flow cytometry (reference value: 2.89%). It is filed as functional.

The pIC50 is the IC50 on a negative log10 scale, so that one unit is a factor of ten. Usually inhibition stands for the share of the control response that was lost under treatment. Consider `C=CC[C@@H](Cc1c[nH]c2ccccc12)NS(=O)(=O)c1c(C(C)C)cc(C(C)C)cc1C(C)C`, for which the Activity is recorded as 0.91% in the test on HepG2 [1]; 89.7% in the test on HepG2 [2]; 0.75% in the test with HepG2 [4]; 2.96% in the test with HepG2 [5]; 53.35% in the test with HepG2 [6]; 21.29% in the test with HepG2 [7]. For the same compound, the Activity in the test on HepG2 [8] came out at 25.38%; in the test with HepG2 [9], 20.25%; in the test with HepG2 [10], 4.85%; with HepG2 [12], 0.69%; with HepG2 [13], 6.63%; with HepG2 [14] it was 48.82%. In addition, the Activity in the test on HepG2 [15] was 73.08%; in the test with HepG2 [16], 44.89%; in the test on HepG2 [18] it was “Dose-dependent effect”; in the test with HepG2 [19] it was 53.46%. Further, the pIC50 in the test on HepG2 [3] was 4.78; with HeLa, 4.78; in the test on CNE, 4.74; in the test with A549, 4.73. Besides, the inhibition entry in the test with HepG2 [11] was “Dose-dependent effect”. This compound displayed an inhibition at 7.5 µM in the test on HepG2 [17] of 95%.
